This is an account of results in ChEMBL document CHEMBL1125728, “Dopamine autoreceptor agonists as potential antipsychotics. 2. (Aminoalkoxy)-4H-1-benzopyran-4-ones” (J Med Chem, 1991).

The subject of test [1] is Rattus norvegicus. Put plainly: Percentage of rats showing signs of stereotyped behavior at 30 mg/kg peroral dose and animals observed for 60 min postdose. As to conditions: route oral.
The target in another test is D(2) dopamine receptor (Rattus norvegicus, UniProt P61169). Kind of test: Compound was tested for its inhibitory effect on the binding profile in Dopamine receptor D2 using [3H]haloperidol in rat brain. Type of test: tissue-based. The method in brief:
(§1)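 Rat brain receptor binding with the stated radioligands. IC50 obtained by nonlinear regression from four to five concentrations. [3H]flupenthixol and [3H]N-propylnorapomorphine values come from four independent determinations each, and the [3H]haloperidol value from two experiments. Remaining ligands were determined once.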

For test [2], the target named is T1, Adrenergic receptor alpha-1 (Rattus norvegicus, UniProt P15823+P23944+P43140).
T1 sequence (P15823 whole entry): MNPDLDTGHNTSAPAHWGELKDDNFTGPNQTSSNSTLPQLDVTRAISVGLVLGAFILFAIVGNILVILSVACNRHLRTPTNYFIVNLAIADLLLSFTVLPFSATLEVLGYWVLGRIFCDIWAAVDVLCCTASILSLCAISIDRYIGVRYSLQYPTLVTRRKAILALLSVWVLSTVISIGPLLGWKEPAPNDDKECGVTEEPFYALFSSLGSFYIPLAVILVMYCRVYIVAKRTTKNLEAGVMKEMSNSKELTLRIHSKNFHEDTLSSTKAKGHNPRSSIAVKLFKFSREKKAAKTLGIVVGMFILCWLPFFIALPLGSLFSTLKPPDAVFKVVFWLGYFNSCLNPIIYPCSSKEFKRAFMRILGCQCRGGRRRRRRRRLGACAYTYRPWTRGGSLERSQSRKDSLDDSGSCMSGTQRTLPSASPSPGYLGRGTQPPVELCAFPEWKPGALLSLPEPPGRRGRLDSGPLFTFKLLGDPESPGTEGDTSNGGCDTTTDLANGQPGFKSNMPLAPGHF
T1 sequence (P23944 whole entry): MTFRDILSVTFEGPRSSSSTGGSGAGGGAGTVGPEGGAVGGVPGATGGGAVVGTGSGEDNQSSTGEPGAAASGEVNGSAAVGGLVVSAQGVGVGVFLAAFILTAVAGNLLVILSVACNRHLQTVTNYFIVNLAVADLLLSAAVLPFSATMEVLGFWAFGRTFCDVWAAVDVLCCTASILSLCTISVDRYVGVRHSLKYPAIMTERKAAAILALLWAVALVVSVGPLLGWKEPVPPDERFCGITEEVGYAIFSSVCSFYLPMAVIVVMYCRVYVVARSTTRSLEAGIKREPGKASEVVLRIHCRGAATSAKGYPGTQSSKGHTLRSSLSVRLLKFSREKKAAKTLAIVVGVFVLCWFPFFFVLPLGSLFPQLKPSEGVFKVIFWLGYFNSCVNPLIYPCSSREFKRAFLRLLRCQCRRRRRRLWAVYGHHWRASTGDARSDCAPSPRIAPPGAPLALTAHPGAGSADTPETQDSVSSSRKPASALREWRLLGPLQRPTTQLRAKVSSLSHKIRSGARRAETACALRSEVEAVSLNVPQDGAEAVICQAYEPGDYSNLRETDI
T1 sequence (P43140 whole entry): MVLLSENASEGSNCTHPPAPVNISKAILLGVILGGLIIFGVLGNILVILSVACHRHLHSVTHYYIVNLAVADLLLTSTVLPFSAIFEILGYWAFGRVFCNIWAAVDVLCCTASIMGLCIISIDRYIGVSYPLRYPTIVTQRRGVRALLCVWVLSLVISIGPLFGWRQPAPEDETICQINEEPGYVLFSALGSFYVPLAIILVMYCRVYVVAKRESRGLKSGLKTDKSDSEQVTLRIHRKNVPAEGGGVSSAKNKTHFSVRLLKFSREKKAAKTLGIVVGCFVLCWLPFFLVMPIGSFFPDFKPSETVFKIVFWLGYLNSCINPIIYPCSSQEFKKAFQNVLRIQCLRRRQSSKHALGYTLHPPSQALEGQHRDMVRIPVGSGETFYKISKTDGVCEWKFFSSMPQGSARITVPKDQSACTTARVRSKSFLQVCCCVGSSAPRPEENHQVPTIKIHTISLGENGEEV
Kind of test: Compound was tested for its inhibitory effect on the binding profile in Alpha-1 adrenergic receptor using [3H]prazosin in rat brain. In kind it is tissue-based. The essentials: as §1

Test [3] concerns Rattus norvegicus. Put plainly: Compound tested for its effect on reversal of 6-OHDA induced depression in rats after sc administration. In kind it is functional. The method in brief:
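Rats lesioned at least 1 month earlier with 6-OHDA (20 μg icv) plus pargyline (50 mg/kg ip) and desipramine (25 mg/kg ip), giving about 90% brain DA depletion. Drug given sc, then locomotor activity recorded for 30 min from dosing. ED200 estimated from three or four doses, six rats per dose.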

Test [4] addresses Serotonin 2 (5-HT2) receptor (Rattus norvegicus, UniProt P30994+P08909+P14842). Kind of test: Compound was tested for its inhibitory effect on the binding profile in 5-hydroxytryptamine 2 receptor using [3H]spiroperidol in rat brain. In kind it is tissue-based. The method in brief:
as §1

The target of the next test is Dopamine receptor. Put plainly: Compound was tested for inhibitory binding activity against Dopamine receptor in rat striatal membranes using [3H]HAL as the radioligand. In kind it is cell membranes, Striatum, Membrane. The method in brief:
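[3H]Haloperidol displacement from rat striatal DA receptors, run in duplicate. IC50 obtained by nonlinear regression from four to five concentrations.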

Test [5] concerns Rattus norvegicus. Put plainly: Compound tested for % inhibition of DA neuronal firing at an intraperitoneal dose of 2.5 mg/kg. The conditions noted are these: ip. In kind it is functional.
The test system of test [6] is Rattus norvegicus. Kind of test: Compound tested for % reversal of DOPA accumulation at an intraperitoneal dose of 30 mg/kg. Type of test: functional. The method in brief: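 Rats dosed 1 h before sacrifice, with GBL (750 mg/kg ip) at 30 min and NSD 1015 (100 mg/kg ip) at 25 min before sacrifice. Striatal DOPA measured by HPLC with electrochemical detection. Value is percent reversal of the GBL-induced DOPA rise.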

Test [7] deals with Rattus norvegicus. Kind of test: Effect on DOPA accumulation level at an intraperitoneal dose of 30 mg/kg in rat. Type of test: functional.
Test [8] can be described thus: Compound was tested for its inhibition of Sidman avoidance after peroral administration in Squirrel monkeys. Type of test: functional. The conditions noted are these: po. The method in brief: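 Sidman avoidance in mature squirrel monkeys, oral dosing. ED50 ± SEM generated from three doses, four animals per dose.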

Chain of D(2) dopamine receptor (P61169 whole entry): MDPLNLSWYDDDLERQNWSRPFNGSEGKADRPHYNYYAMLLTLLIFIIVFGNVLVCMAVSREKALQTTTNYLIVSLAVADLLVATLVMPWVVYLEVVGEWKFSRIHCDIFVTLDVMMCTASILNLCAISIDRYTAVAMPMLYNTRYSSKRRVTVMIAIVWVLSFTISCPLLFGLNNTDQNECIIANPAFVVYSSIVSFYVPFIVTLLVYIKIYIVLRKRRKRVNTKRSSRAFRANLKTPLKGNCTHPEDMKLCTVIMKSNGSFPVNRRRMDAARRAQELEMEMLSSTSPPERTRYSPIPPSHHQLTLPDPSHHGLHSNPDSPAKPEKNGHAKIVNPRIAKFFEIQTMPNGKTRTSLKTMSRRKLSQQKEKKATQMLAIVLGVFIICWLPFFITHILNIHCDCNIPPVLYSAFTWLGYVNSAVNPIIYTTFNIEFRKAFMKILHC

Compound `O=c1ccoc2cc(OCCCN3CCN(c4ccccn4)CC3)ccc12` displayed an Animals in the test on Rattus norvegicus [1] of 0%. Moreover, the IC50 worked out at 1080 nM on D(2) dopamine receptor, 170 nM in [2], 1000 nM in test [4] and 1000 nM on Dopamine receptor. Moreover, the ED200 with Rattus norvegicus [3] is above 5 mg/kg. The same compound showed an inhibition in vivo at 2.5 mg/kg in the test with Rattus norvegicus [5] of 93%. In the test on Rattus norvegicus [6], the Reversal came to 100%. The compound further registered a DOPA level in the test with Rattus norvegicus [7] of 0.28 µg/g. For the same compound, the ED50 in [8] was determined as 6 mg/kg.

What is called IC50 is the concentration at which inhibition is half-maximal. Read a low IC50 as inhibition by little substance. What is called inhibition in vivo is how much of the control response was suppressed. Higher therefore signals strong suppression. One may read the ED50 as the dose at which the effect has come halfway, by size or by number of responders.
